From BindingDB's records for doi:10.1021/np900192r (Cnrs, 2009)
pKi: −log10 of the molar value.

target: Bcl-2-like protein 1 (Homo sapiens, UniProt Q07817); experiment: Binding affinity to Bcl-xL by fluorescein-labeled Bak-BH3 peptide competition binding assay
Outline: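 Fluorescence polarization competition on Bcl-xL against a fluorescein-tagged Bak BH3-domain peptide as the reference ligand. Ki is the dissociation constant at equilibrium with the reference ligand. Unlabeled Bak(BH3) peptide and a substituted terphenyl derivative served as positive controls. Bcl-xL values are from duplicate runs.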

Chain of Bcl-2-like protein 1 (Q07817 whole entry): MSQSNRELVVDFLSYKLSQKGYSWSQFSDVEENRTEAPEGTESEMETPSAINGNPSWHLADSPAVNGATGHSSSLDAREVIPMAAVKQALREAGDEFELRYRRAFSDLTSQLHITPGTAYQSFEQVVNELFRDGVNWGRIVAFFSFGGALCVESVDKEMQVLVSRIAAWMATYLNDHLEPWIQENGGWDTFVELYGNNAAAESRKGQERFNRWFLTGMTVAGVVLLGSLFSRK

pKi, < 4.00:
CC(=O)O[C@@H]1[C@@H](OC(C)=O)[C@@H](O)[C@H](OC[C@]2(C)[C@@H](OC(C)=O)C[C@H](O)[C@]3(C)[C@H]4CC=C5[C@H]6C[C@](C)(C(=O)O)CC[C@]6(C)CC[C@@]5(C)[C@]4(C)CC[C@@H]23)O[C@H]1C [23-O-[alpha-L-(3',4'-Diacetylrhamnopyranosyl]-3beta-acetylimberbic acid]
COC(=O)[C@]1(C)CC[C@]2(C)CC[C@]3(C)C(=CC[C@@H]4[C@@]5(C)[C@@H](O)C[C@H](OC(C)=O)[C@@](C)(CO[C@@H]6O[C@@H](C)[C@H](OC(C)=O)[C@@H](O)[C@H]6O)[C@@H]5CC[C@]43C)[C@H]2C1 [23-O-[alpha-L-(4'-Acetylrhamnopyranosyl]-3beta-acetylimberbic acid 29-methyl ester]
CC(=O)O[C@@H]1[C@@H](O)[C@@H](O)[C@H](OC[C@]2(C)[C@@H](OC(C)=O)C[C@H](O)[C@]3(C)[C@H]4CC=C5[C@H]6C[C@](C)(C(=O)O)CC[C@]6(C)CC[C@@]5(C)[C@]4(C)CC[C@@H]23)O[C@H]1C [23-O-[alpha-L-(4'-Acetylrhamnopyranosyl]-3beta-acetylimberbic acid]
